Measured values pooled from the literature.
Protocols differ between the studies behind these lines.
Organism: Severe acute respiratory syndrome coronavirus 2

SMILES	assay	system	setting	IC50
CCN(CC)CCCC(C)Nc1ccnc2cc(Cl)ccc12 (stereo not drawn)	viral replication, inhibitor	Vero C1008	–	42 µM
CC[C@@H]1C[C@]1(NC(=O)[C@@H]1C[C@@H]2CN1C(=O)[C@H](C(C)(C)C)NC(=O)OCC(C)(C)CCCCc1cccc3c1CN(C3)C(=O)O2)C(=O)NS(=O)(=O)C1CC1	viral replication	HEK-293T	–	3 µM
CNc1ccc2oc(C[C@H]3O[C@@]4(CC[C@H]3C)O[C@H]([C@H](C)C(=O)c3ccc[nH]3)[C@H](C)C[C@H]4C)nc2c1C(=O)O	viral replication, inhibitor	Calu-3	40 h	1.55 µM
CCOC(=O)N1CCC(=C2c3ccc(Cl)cc3CCc3cccnc32)CC1	viral replication, inhibitor	Huh-7	–	> 2 µM
CCN(CC)CCO[C@H]1CC[C@@]2(C)C(=CC[C@@H]3[C@@H]2CC[C@]2(C)C(=O)CC[C@@H]32)C1	viral replication	Vero C1008	–	2.4 µM
C[C@H](Nc1nc(N2CCNCC2)nc2ccccc12)c1ccccc1	cytopathic effect	Vero C1008	72 h	10 µM
CC(C)CCCCCCCCC[C@@H]1CC(=O)N[C@@H](CCC(=O)O)C(=O)N[C@@H](CC(C)C)C(=O)N[C@H](CC(C)C)C(=O)N[C@@H](C(C)C)C(=O)N[C@@H](CC(=O)O)C(=O)N[C@H](CC(C)C)C(=O)N[C@@H](CC(C)C)C(=O)O1	viral replication, inhibitor	Vero	24 h	> 0.4 µg/mL
COc1ccc2c(c1)[C@]13CCCC[C@@H]1[C@H](C2)N(C)CC3	viral replication, inhibitor	A549-ACE2	–	4.17 µM
NC(=O)c1nc(F)c[nH]c1=O	viral replication, inhibitor	Vero C1008	–	> 100 µM
CC(C)(C)[C@]1(O)CCN2C[C@H]3c4ccccc4CCc4cccc(c43)[C@@H]2C1	viral replication	Vero C1008	–	6.17 µM
Cc1ccc(NC(=O)c2c(N)nc(S[C@@H]3O[C@H](CO)[C@@H](O)[C@H](O)[C@H]3O)[nH]c2=S)cc1	viral replication	Vero C1008	72 h	73.7 µM
COc1ccc(CN2CCN(Cc3ccccc3)CC2)cc1	viral replication	Vero C1008	–	1.58 µM
CCCCc1oc2ccc(NS(C)(=O)=O)cc2c1C(=O)c1ccc(OCCCN(CCCC)CCCC)cc1	viral replication, inhibitor	Calu-3	40 h	2.95 µM
Nc1nc(S)[nH]c(=S)c1C(=O)Nc1ccccc1	viral replication	Vero C1008	72 h	341 µM
CN1[C@@H]2CC[C@H]1C[C@@H](OC(c1ccccc1)c1ccc(Cl)cc1)C2 (stereo partly drawn)	cytopathic effect	Vero C1008	72 h	8.9 µM
CCCCCCCCC=CCCCCCCCC(=O)NCCO	viral replication, inhibitor	Huh-7	–	> 2 µM
CC(C)(C)[C@@H]1NC(=O)O[C@@H]2CCC[C@H]2OC/C=C/C(F)(F)c2nc3ccccc3nc2O[C@@H]2C[C@@H](C(=O)N[C@]3(C(=O)NS(=O)(=O)C4(C)CC4)C[C@H]3C(F)F)N(C2)C1=O	viral replication	HEK-293T	–	> 50 µM
CCN(CCO)CCCC(C)Nc1ccnc2cc(Cl)ccc12 (stereo not drawn)	viral replication, inhibitor	Vero C1008	–	9.21 µM
CCN(CC)CCCC(C)Nc1c2ccc(Cl)cc2nc2ccc(OC)cc12 (stereo not drawn)	viral replication	Calu-3	–	> 50 µM
Cc1cccc(C)c1OCC(=O)N[C@@H](Cc1ccccc1)[C@@H](O)C[C@H](Cc1ccccc1)NC(=O)[C@H](C(C)C)N1CCCNC1=O	viral replication, inhibitor	Vero C1008	–	7.79 to 12 µM
N=C(N)NCCN1CCCCCCC1	viral replication, inhibitor	Huh-7	–	> 2 µM
Fc1ccc(-n2cc(CCCCN3CCC4(CC3)OCc3ccccc34)c3ccccc32)cc1	viral replication, inhibitor	A549-ACE2	–	2.04 µM
Nc1nc(S[C@@H]2O[C@H](CO)[C@H](O)[C@H](O)[C@H]2O)[nH]c(=S)c1C(=O)Nc1ccccc1	viral replication	Vero C1008	72 h	18.5 µM
COc1ccc2c(O[C@@H]3C[C@H]4C(=O)N[C@]5(C(=O)NS(=O)(=O)C6CC6)C[C@H]5/C=C\CCCCN(C)C(=O)[C@@H]4C3)cc(-c3nc(C(C)C)cs3)nc2c1C	viral replication	HEK-293T	–	2.3 µM

SMILES	assay	system	setting	IC50
Nc1nc(S[C@@H]2O[C@H](CO)[C@@H](O)[C@H](O)[C@H]2O)[nH]c(=S)c1C(=O)Nc1ccc(Cl)cc1	viral replication	Vero C1008	72 h	45.3 µM
CCCCc1oc2ccc(NS(C)(=O)=O)cc2c1C(=O)c1ccc(OCCCN(CCCC)CCCC)cc1	viral replication, inhibitor	Vero C1008	–	1.5 µM
O=C1NCN(c2ccccc2)C12CCN(CCCC(c1ccc(F)cc1)c1ccc(F)cc1)CC2	viral replication, inhibitor	Vero C1008	–	3.16 µM
C[C@]12C=CC(=O)C=C1CC[C@@H]1[C@@H]2[C@@H](O)C[C@@]2(C)[C@H]1C[C@H]1O[C@@H](C3CCCCC3)O[C@]12C(=O)CO	viral replication	VeroE6/TMPRSS2	–	8.1 µM
Clc1ccc(C(Cn2ccnc2)OCc2ccsc2Cl)c(Cl)c1 (stereo not drawn)	viral replication, inhibitor	Calu-3	40 h	2.43 µM
CC(=O)OC[C@H]1O[C@@H](Sc2nc(N)c(C(=O)Nc3ccccc3)c(=S)[nH]2)[C@H](OC(C)=O)[C@@H](OC(C)=O)[C@H]1OC(C)=O	viral replication	Vero C1008	72 h	86 µM
CC[C@H](C)C[C@H](C)CCCCCCCCC(=O)N[C@H]1C[C@@H](O)[C@@H](NCCN)NC(=O)[C@@H]2[C@@H](O)CCN2C(=O)[C@H]([C@H](O)CCN)NC(=O)[C@H]([C@H](O)[C@@H](O)c2ccc(O)cc2)NC(=O)[C@@H]2C[C@@H](O)CN2C(=O)[C@H]([C@@H](C)O)NC1=O	viral replication, inhibitor	Vero	24 h	> 200 µg/mL
CC(CN1c2ccccc2Sc2ccccc21)N(C)C (stereo not drawn)	viral replication, inhibitor	A549-ACE2	–	0.575 µM
Cc1cccc(/C=N/Nc2cc(N3CCOCC3)nc(OCCc3ccccn3)n2)c1	viral replication, inhibitor	Vero C1008	–	0.012 µM
O=c1c(O[C@@H]2O[C@H](CO)[C@@H](O)[C@H](O)[C@H]2O)c(-c2ccc(O)c(O)c2)oc2cc(O)cc(O)c12	viral replication, inhibitor	Huh-7	–	> 2 µM
C=C1C(=O)[C@@]23[C@H](O)C[C@@H]4C(C)(C)C(=O)CC[C@@]4(C)[C@@H]2CC[C@@H]1[C@H]3O	viral replication, inhibitor	Calu-3	40 h	2.9 µM
COc1c(O)cc2oc(-c3ccccc3)cc(=O)c2c1O	viral replication, inhibitor	Vero C1008	–	15.1 µM
C[C@@H](O)[C@H]1C(=O)N2C(C(=O)O)=C(S[C@@H]3CN[C@H](C(=O)N(C)C)C3)[C@H](C)[C@H]12	viral replication, inhibitor	Huh-7	–	> 2 µM
COc1ccc([C@@H]2Sc3ccccc3N(CCN(C)C)C(=O)[C@@H]2OC(C)=O)cc1	viral replication, inhibitor	Vero C1008	–	> 45 µM
O=C1CCC(N2C(=O)c3ccccc3C2=O)C(=O)N1 (stereo not drawn)	viral replication, inhibitor	Huh-7	–	> 2 µM
CC[C@@H](C)[C@@H]1NC(=O)[C@@H]2CCCN2C(=O)[C@H](Cc2ccccc2)N(C)C(=O)[C@H](Cc2ccccc2)NC(=O)[C@H](C(C)C)N(C)C(=O)[C@@H]([C@H](C)CC)OC(=O)[C@H](C(C)(C)O)N(C)C(=O)[C@H](CC(C)C)NC(=O)[C@H](C(C)C)N(C)C1=O	viral replication, inhibitor	Calu-3	40 h	4.53 µM
CCN(CC)CCOc1ccc(C(O)(Cc2ccc(Cl)cc2)c2ccc(C)cc2)cc1 (stereo not drawn)	viral replication, inhibitor	A549-ACE2	–	0.363 µM
O=C(Nc1ccc([N+](=O)[O-])cc1Cl)c1cc(Cl)ccc1O	viral replication, inhibitor	Huh-7	–	0.142 µM
CCOP(=O)(OCC)N1C/C(=C\c2ccc(Br)cc2)C(=O)C2(C1)C(c1ccc(Br)cc1)CN(C)C21C(=O)Nc2ccccc21 (stereo not drawn)	viral replication, inhibitor	Vero C1008	72 h	8.88 µM
CN(C)CCCN1c2ccccc2Sc2ccc(Cl)cc21	viral replication, inhibitor	Vero C1008	–	3.14 µM
COc1ccc(NC(=O)c2c(N)nc(S[C@@H]3O[C@H](COC(C)=O)[C@@H](OC(C)=O)[C@H](OC(C)=O)[C@H]3OC(C)=O)[nH]c2=S)cc1	viral replication	Vero C1008	72 h	169 µM
COc1cc2c(cc1OC)CN(CCc1ccc(NC(=O)c3cccc4c(=O)c5cccc(OC)c5[nH]c34)cc1)CC2	viral replication, inhibitor	A549-ACE2	–	3.89 µM
COc1cc(Nc2c(C#N)cnc3cc(OCCCN4CCN(C)CC4)c(OC)cc23)c(Cl)cc1Cl	viral replication, inhibitor	Huh-7	–	0.02 µM
CCSc1ccc2c(c1)N(CCCN1CCN(C)CC1)c1ccccc1S2	viral replication, inhibitor	Vero C1008	–	7.09 µM
